pIC50: −log10 of the molar value.
Assays:
DU-145 [1] = assay: Potency index, ratio of curcumin IC50 to test compound IC50 for human DU145 cells; assay type: functional
LNCaP [2] = assay: Antiproliferative activity against human LNCAP cells assessed as decrease in cell viability after 3 days by WST assay; assay type: functional, cell-based; settings: 72 h
Method in brief: (§1)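 Cells were seeded at 3,200 per well. PC-3 and LNCaP were grown in RPMI-1640 and DU-145 in EMEM, each with 10% FBS and 1% penicillin/streptomycin, at 37 °C and 5% CO2. Cells were exposed for 3 days to at least five concentrations, with DMSO as vehicle control. WST-1 reagent was then added for 3 h at 37 °C and absorbance read at 430 nm. IC50 came from linear inhibition, averaged over triplicates.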

LNCaP [3] = assay: Potency index, ratio of curcumin IC50 to test compound IC50 for human LNCAP cells; assay type: functional
DU-145 [4] = assay: Antiproliferative activity against human DU145 cells assessed as decrease in cell viability after 3 days by WST assay; assay type: functional, cell-based; settings: DU-145, 72 h; method in brief: as §1
PC-3 [5] = assay: Potency index, ratio of curcumin IC50 to test compound IC50 for human PC3 cells; assay type: functional
PC-3 [6] = assay: Antiproliferative activity against human PC3 cells assessed as decrease in cell viability after 3 days by WST assay; assay type: functional, cell-based; settings: PC-3, 72 h; method in brief: as §1

SMILES	pIC50 (LNCaP [2])	pIC50 (DU-145 [4])	pIC50 (PC-3 [6])	Ratio IC50 (DU-145 [1])	Ratio IC50 (LNCaP [3])	Ratio IC50 (PC-3 [5])
Cc1nc(C(F)(F)F)c(/C=C/C(=O)/C=C/c2nc3ccccc3n2C)s1	6.47	6.11	6.32	34	40	53
CCC(C)n1ccnc1/C=C/C(=O)/C=C/c1nc2ccccc2n1C(C)CC (stereo not drawn)	6.48	6.46	6.62	75	41	106
CCCn1c(/C=C/C(=O)/C=C/c2sc(C)nc2C(F)(F)F)nc2ccccc21	6.34	6.08	6.26	31	30	46
Cc1cccc(/C=C/C(=O)/C=C/c2ccccn2)n1	6.52	6.20	6.27	42	45	47
CC(C)n1ccnc1/C=C/C(=O)/C=C/c1cnc(N2CCCC2)s1	5.39	5.43	5.16	7	3	4
CC(C)Cn1ccnc1/C=C/C(=O)/C=C/c1nc2ccccc2n1CC(C)C	6.25	6.43	6.70	71	24	127
CC(C)CCn1ccnc1/C=C/C(=O)/C=C/c1nc2ccccc2n1CCC(C)C	6.03	6.11	6.68	34	41	121
COc1cc(/C=C/C(=O)/C=C/c2ccccn2)cc(OC)c1OC	6.40	6.08	6.08	32	34	30
CC(C)n1ccnc1/C=C/C(=O)/C=C/c1cnc(N2CCCCC2)s1	5.66	5.59	5.47	10	6	8

The remaining compounds from weak to strong by pIC50 (LNCaP [2]), led by results:

pIC50 (LNCaP [2])	pIC50 (DU-145 [4])	pIC50 (PC-3 [6])	SMILES	Ratio IC50 (DU-145 [1])	Ratio IC50 (LNCaP [3])	Ratio IC50 (PC-3 [5])
5.75	5.69	5.77	COc1ccc(/C=C/C(=O)/C=C/c2ccccn2)cc1OC	13	8	15
5.85	5.88	5.64	CC(C)n1ccnc1/C=C/C(=O)/C=C/c1cnc(N2CCOCC2)s1	20	10	11
6.04	6.07	5.88	CCC(C)n1ccnc1/C=C/C(=O)/C=C/c1ccc(OC)c(OC)c1 (stereo not drawn)	31	15	19
6.18	6.17	6.14	CCC(C)n1ccnc1/C=C/C(=O)/C=C/c1cc(OC)c(OC)c(OC)c1 (stereo not drawn)	39	21	35
6.27	6.18	6.10	Cc1nc(-c2ccncc2)sc1/C=C/C(=O)/C=C/c1nccn1C(C)C	40	25	32
6.35	5.95	6.26	O=C(/C=C/c1ccccn1)/C=C/c1nccs1	23	30	46
6.40	6.51	6.72	CCCCn1ccnc1/C=C/C(=O)/C=C/c1nc2ccccc2n1CCCC	85	34	134
6.51	6.15	6.35	Cc1cc(/C=C/C(=O)/C=C/c2ccccn2)no1	38	44	57
6.74	6.17	6.25	Cn1c(/C=C/C(=O)/C=C/c2ccccn2)nc2ccccc21	39	76	45

— ChEMBL document CHEMBL4190216, “Asymmetric 1,5-diarylpenta-1,4-dien-3-ones: Antiproliferative activity in prostate epithelial cell models and pharmacokinetic studies” (Eur J Med Chem, 2017)
